Assay results of several laboratories.
≈ marks a conversion by molar mass, not a printed value.
Organism: Mycobacterium tuberculosis
Observed: microbial growth

SMILES | test | test system | conditions | endpoint | value
COc1ccc(-c2cc(C(F)(F)F)c3c(N)c(C(=O)NCCc4ccccc4)sc3n2)cc1 | – | H37RV | – | IC50 | > 100 µM
CO[C@H]1/C=C/O[C@@]2(C)Oc3c(C)c(O)c4c(O)c(c(/C=N/N5CCN(C)CC5)c(O)c4c3C2=O)NC(=O)/C(C)=C\C=C\[C@H](C)[C@H](O)[C@@H](C)[C@@H](O)[C@@H](C)[C@H](OC(C)=O)[C@@H]1C | – | H37RA | – | MIC90 | 0.01 µM
CO[C@H]1/C=C/O[C@@]2(C)Oc3c(C)c(O)c4c(O)c(c(/C=N/N5CCN(C)CC5)c(O)c4c3C2=O)NC(=O)/C(C)=C\C=C\[C@H](C)[C@H](O)[C@@H](C)[C@@H](O)[C@@H](C)[C@H](OC(C)=O)[C@@H]1C | – | H37RV | – | MIC50 | 0.06 µg/mL (≈ 0.0729 µM)
CCCCCCC#Cc1cncc(-c2nnc(SCc3ccc([N+](=O)[O-])o3)n2CCCN)c1 | resazurin | ERDMAN | – | IC50 | 12 µM
COc1ccc(-c2cc(C(F)(F)F)c3c(N)c(C(=O)N4CC5(CCOC5)C4)sc3n2)cc1 | – | H37RV | – | IC50 | 24 µM
FC(F)(F)c1ccc(CCNc2cc(-c3ccccn3)nc3nncn23)cc1 | – | H37RV | – | IC90 | 0.53 µM
CCc1cc(=O)c2c(OCC3CO3)c3ccoc3c(OC)c2o1 (centres unmarked) | resazurin | H37RV | 21 days | MIC | 128 µg/mL
CCCCCCC#Cc1cncc(-c2nnc(SCc3cc([N+](=O)[O-])cc([N+](=O)[O-])c3)n2C2CCNCC2)c1 | resazurin | ERDMAN | – | IC50 | 2.6 µM
Clc1cccc(CCOc2cc(-c3ccccn3)nc3ncnn23)c1 | – | H37RV | – | MIC | > 100 µM
COc1ccc(-c2cc(C(F)(F)F)c3c(N)c(C(=O)N4CCCC4(C)C)sc3n2)cc1 | – | H37RV | – | IC50 | > 100 µM
CCCCCCC#Cc1cncc(-c2nnc(SCc3ccc([N+](=O)[O-])cc3)n2CCCN)c1 | resazurin | ERDMAN | – | IC50 | 20 µM
NC(=O)c1cncc(Cn2c(=S)[nH]c3ccc(Cl)cc3c2=O)c1 | – | H37RV | – | MIC90 | 63 µM
CCc1ccc(CCNc2cc(-c3ccco3)nc3nncn23)cc1 | – | H37RV | – | MIC | 0.43 µM
CC(C)c1ccc(Cn2c(=S)[nH]c3ccc(Cl)cc3c2=O)cn1 | – | H37RV | – | MIC90 | > 100 µM
Cc1ccc(-c2cc(NCCc3ccc(C(F)(F)F)cc3)n3cnnc3n2)o1 | – | H37RV | – | IC90 | 0.37 µM
Nc1c(C(=O)NCc2ccccc2)sc2nc(-c3ccccc3)ccc12 | – | H37RV | – | IC50 | 42 µM
FC(F)(F)c1ccc(CCNc2cc(-c3cccs3)nc3nncn23)cc1 | – | H37RV | – | MIC | 0.31 µM
O=c1c2cc(Cl)c(CO)cc2[nH]c(=S)n1Cc1cccnc1 | – | H37RV | – | MIC90 | 3.6 µM
Nc1c(C(=O)N2CCOCC2)sc2nc(-c3ccccc3)ccc12 | – | H37RV | – | IC50 | 46 µM

SMILES | test | test system | conditions | endpoint | value
Cc1ccc(CCNc2cc(-c3nccs3)nc3nncn23)cc1 | – | H37RV | 5 days | MIC | 32 µM
NCC[C@H](O)C(=O)N[C@@H]1C[C@H](N)[C@@H](O[C@H]2O[C@H](CN)[C@@H](O)[C@H](O)[C@H]2O)[C@H](O)[C@H]1O[C@H]1O[C@H](CO)[C@@H](O)[C@H](N)[C@H]1O | – | H37RV | – | MIC90 | 3.3 µg/mL
CC(=O)c1cc(-c2ccoc2)ccc1OCCc1cccc(F)c1 | – | – | – | IC50 | 0.26 µM
NNC(=O)c1ccncc1 | – | H37RV | – | MIC90 | 0.81 µg/mL
CCCCCCC#Cc1cncc(-c2nnc(SCc3cc(C(F)(F)F)cc(C(F)(F)F)c3)n2CCCN)c1 | resazurin | ERDMAN | – | IC50 | 3.1 µM
Clc1ccc(CCNc2cc(-c3ccccn3)nc3nnc(C4CC4)n23)cc1 | – | H37RV | – | MIC | 36 µM
CCC(NC(=O)c1sc2nc(-c3ccc(OC)cc3)cc(C(F)(F)F)c2c1N)c1ccccc1 (centres unmarked) | – | H37RV | – | IC50 | 0.55 µM
O=c1c2cc(Cl)ccc2[nH]c(=S)n1Cc1ccc(-n2cccn2)nc1 | – | H37RV | – | MIC90 | > 100 µM
CC[C@@H](CO)NCCN[C@@H](CC)CO | resazurin | H37RV | 21 days | MIC | 0.25 µg/mL
CNC(=O)c1cc(C(F)F)ccc1OCCc1cccc(F)c1 | – | – | – | IC50 | 0.73 µM
COc1ccc(-c2cc(C(F)(F)F)c3c(N)c(C(=O)NC(C)C4CCCCC4)sc3n2)cc1 (centres unmarked) | – | H37RV | – | IC50 | 0.93 µM
O=c1c2ccncc2[nH]c(=S)n1Cc1cccnc1 | – | H37RV | – | MIC90 | > 100 µM
O=C(c1cc2ccc(-c3ccccc3)nc2s1)N1CCCC1 | – | H37RV | 5 days | IC90 | > 100 µM
N#Cc1cncc(Cn2c(=S)[nH]c3cc(CO)c(Cl)cc3c2=O)c1 | – | H37RV | – | MIC90 | 2.7 µM
CCCCCCC#Cc1cncc(-c2nnc(SCc3ccc(Cl)cc3)n2CCCN)c1 | resazurin | ERDMAN | – | IC50 | 29 µM
N#Cc1cc2c(=O)n(Cc3cccnc3)c(=S)[nH]c2cn1 | – | H37RV | – | MIC90 | 85.8 µM
CCc1cc(=O)c2c(OCC(O)CN3CCOCC3)c3ccoc3c(OC)c2o1 (centres unmarked) | resazurin | H37RV | 21 days | MIC | 256 µg/mL
c1ccc(-c2cc(Nc3ccc(N4CCOCC4)cc3)n3cnnc3n2)nc1 | – | H37RV | – | MIC | > 100 µM
COC(=O)OCc1cc2[nH]c(=S)n(Cc3cncnc3)c(=O)c2cc1Cl | – | H37RV | – | MIC90 | 1.84 µM
